In ChEMBL document CHEMBL1151927, “CSI-FID: high throughput label-free detection of DNA binding molecules” (Bioorg Med Chem Lett, 2009):
Active and inactive are the calls of the source. No cut-off for these calls is given here.

How the values were obtained:
Assay type in all cases: nucleic-acid assay
Nucleic Acid [1] = test: Displacement of ethidium bromide from DNA ATAA region by […] analysis
Method in brief: (§1)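 CSI microarray of hairpinned dsDNA probes covering all 9 bp permutations. The array was incubated 1 h with 6 μM EtBr in binding buffer (100mM NaCl, 100mM Tris pH 8.0). Unlabeled ligand (3 μM) was then added to the EtBr solution for a further 1 h to reach equilibrium. Per-feature ratio of displaced to undisplaced EtBr fluorescence, expressed as FD = 1−(1−Rseq)/(1−RMax).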

Nucleic Acid [2] = test: Binding affinity to minor groove region of DNA
Nucleic Acid [3] = test: Displacement of ethidium bromide from DNA TTAA region by […] analysis; method in brief: as §1
Nucleic Acid [4] = test: Displacement of ethidium bromide from DNA TGAATAA region at 3 uM by […] analysis; method in brief: as §1
Nucleic Acid [5] = test: Displacement of ethidium bromide from DNA TAAA region by […] analysis; method in brief: as §1
Nucleic Acid [6] = test: Displacement of ethidium bromide from DNA ATTA region by […] analysis; method in brief: as §1
Nucleic Acid [7] = test: Displacement of ethidium bromide from DNA TAGAATA region at 3 uM by […] analysis; method in brief: as §1
Nucleic Acid [8] = test: Displacement of ethidium bromide from DNA TATA region by […] analysis; method in brief: as §1
Nucleic Acid [9] = test: Displacement of ethidium bromide from DNA AATA region by […] analysis; method in brief: as §1
Nucleic Acid [10] = test: Displacement of ethidium bromide from DNA ATAT region by […] analysis; method in brief: as §1
Nucleic Acid [11] = test: Displacement of ethidium bromide from DNA TATTAGA region at 3 uM by […] analysis; method in brief: as §1
Nucleic Acid [12] = test: Displacement of ethidium bromide from minor groove region of DNA at 3 uM by […] analysis; method in brief: as §1
Nucleic Acid [13] = test: Displacement of ethidium bromide from DNA AAAT region by […] analysis; method in brief: as §1
Nucleic Acid [14] = test: Displacement of ethidium bromide from DNA AAAA region by […] analysis; method in brief: as §1

SMILES: Cn1cc(NC(=O)c2cc(NC(=O)CNC(=N)N)cn2C)cc1C(=O)NCCC(=N)N [NETROPSIN]
- Activity (Nucleic Acid [1]): Active
- Kd (Nucleic Acid [2]): 1 nM
- Activity (Nucleic Acid [3]): Active
- Activity (Nucleic Acid [4]): Active
- Activity (Nucleic Acid [5]): Active
- Activity (Nucleic Acid [6]): Active
- Activity (Nucleic Acid [7]): Active
- Activity (Nucleic Acid [8]): Active
- Activity (Nucleic Acid [9]): Active
- Activity (Nucleic Acid [10]): Active
- Activity (Nucleic Acid [11]): Active
- Activity (Nucleic Acid [12]): Active
- Activity (Nucleic Acid [13]): Active
- Activity (Nucleic Acid [14]): Active
